From ChEMBL document CHEMBL5649168, “Discovery of a selective catalytic p300/CBP inhibitor that targets lineage-specific tumours” (Nature, 2017)
The source made the active and inactive calls. No cut-off for these calls is given here.

How the values were obtained:
MAO-A = MAO-A (Homo sapiens, UniProt P21397); assay: Inhibition of MAO-A (unknown origin) at 10 uM by radioligand binding assay relative to control
MAO-B = MAO-B (Homo sapiens, UniProt P27338); assay: Inhibition of human recombinant MAO-B at 10 uM by radioligand binding assay relative to control
[1] = biological target: ALK tyrosine kinase receptor (Homo sapiens, UniProt Q9UM73); assay: Inhibition of ALK (unknown origin)
Sequence of ALK tyrosine kinase receptor (Q9UM73 whole entry): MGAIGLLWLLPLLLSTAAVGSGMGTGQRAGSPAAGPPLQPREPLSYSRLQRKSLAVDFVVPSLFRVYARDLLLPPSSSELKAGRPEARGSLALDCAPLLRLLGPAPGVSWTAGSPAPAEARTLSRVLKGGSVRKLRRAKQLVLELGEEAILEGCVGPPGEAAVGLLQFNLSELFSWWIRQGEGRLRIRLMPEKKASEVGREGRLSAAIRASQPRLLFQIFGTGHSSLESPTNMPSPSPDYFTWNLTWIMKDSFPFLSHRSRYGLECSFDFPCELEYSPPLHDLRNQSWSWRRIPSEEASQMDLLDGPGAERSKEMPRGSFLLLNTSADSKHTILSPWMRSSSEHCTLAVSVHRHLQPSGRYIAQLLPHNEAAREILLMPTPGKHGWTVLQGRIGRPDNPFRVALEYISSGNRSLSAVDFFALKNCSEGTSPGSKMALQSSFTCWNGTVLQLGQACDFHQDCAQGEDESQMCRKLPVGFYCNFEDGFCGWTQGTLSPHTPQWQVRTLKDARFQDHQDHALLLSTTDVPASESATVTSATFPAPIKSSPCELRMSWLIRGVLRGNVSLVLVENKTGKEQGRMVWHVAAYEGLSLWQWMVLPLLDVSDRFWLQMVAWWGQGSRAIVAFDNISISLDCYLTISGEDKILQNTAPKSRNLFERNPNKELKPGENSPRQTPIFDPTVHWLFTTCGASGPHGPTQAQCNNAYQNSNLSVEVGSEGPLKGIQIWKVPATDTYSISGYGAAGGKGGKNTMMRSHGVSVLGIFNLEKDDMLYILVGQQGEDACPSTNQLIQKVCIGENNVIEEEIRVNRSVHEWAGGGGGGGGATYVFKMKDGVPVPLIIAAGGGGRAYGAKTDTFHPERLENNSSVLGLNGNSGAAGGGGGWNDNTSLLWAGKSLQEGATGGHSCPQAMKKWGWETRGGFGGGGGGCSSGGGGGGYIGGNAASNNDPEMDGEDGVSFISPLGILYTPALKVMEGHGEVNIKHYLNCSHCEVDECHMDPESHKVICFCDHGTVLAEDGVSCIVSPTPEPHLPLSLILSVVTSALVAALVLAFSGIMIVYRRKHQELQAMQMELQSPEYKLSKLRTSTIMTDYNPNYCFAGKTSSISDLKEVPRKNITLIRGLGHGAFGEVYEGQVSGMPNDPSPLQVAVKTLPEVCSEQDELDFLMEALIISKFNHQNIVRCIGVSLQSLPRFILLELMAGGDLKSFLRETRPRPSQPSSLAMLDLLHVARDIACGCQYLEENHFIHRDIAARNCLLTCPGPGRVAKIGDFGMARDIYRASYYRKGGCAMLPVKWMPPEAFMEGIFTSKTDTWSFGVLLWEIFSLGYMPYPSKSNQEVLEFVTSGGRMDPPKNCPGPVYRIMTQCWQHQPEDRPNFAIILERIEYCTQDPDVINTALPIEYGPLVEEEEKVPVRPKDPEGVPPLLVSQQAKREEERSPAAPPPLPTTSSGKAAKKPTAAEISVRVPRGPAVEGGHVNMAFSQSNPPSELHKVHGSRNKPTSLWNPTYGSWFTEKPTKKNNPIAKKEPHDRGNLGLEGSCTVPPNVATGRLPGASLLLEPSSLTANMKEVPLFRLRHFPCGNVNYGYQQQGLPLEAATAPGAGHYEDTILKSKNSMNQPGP

[2] = biological target: Dual specificity tyrosine-phosphorylation-regulated kinase 1B (Homo sapiens, UniProt Q9Y463); assay: Inhibition of DYRK1B (unknown origin)
[3] = biological target: Mitogen-activated protein kinase 1 (Homo sapiens, UniProt P28482); assay: Inhibition of Erk2 (unknown origin)
Focal adhesion kinase 1 = Focal adhesion kinase 1 (Homo sapiens, UniProt Q05397); assay: Inhibition of FAK (unknown origin)
[4] = biological target: Insulin-like growth factor 1 receptor (Homo sapiens, UniProt P08069); assay: Inhibition of IGF1R (unknown origin)
[5] = biological target: Inhibitor of nuclear factor kappa-B kinase subunit epsilon (Homo sapiens, UniProt Q14164); assay: Inhibition of IKKE (unknown origin)
[6] = biological target: Mitogen-activated protein kinase 8 (Homo sapiens, UniProt P45983); assay: Inhibition of JNK1 (unknown origin)
Sequence of Mitogen-activated protein kinase 8 (P45983 whole entry): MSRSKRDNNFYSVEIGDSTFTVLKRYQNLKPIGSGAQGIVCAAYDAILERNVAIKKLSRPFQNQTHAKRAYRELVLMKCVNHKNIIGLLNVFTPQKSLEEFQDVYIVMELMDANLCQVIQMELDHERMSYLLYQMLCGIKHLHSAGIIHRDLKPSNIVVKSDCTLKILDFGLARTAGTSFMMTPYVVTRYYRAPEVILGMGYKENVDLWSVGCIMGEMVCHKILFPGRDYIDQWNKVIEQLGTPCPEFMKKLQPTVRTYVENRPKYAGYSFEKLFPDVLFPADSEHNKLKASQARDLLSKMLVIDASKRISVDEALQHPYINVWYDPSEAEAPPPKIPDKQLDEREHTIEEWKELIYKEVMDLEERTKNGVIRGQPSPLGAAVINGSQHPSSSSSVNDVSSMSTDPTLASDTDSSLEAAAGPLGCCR

[7] = biological target: Platelet-derived growth factor receptor beta (Homo sapiens, UniProt P09619); assay: Inhibition of PDGFRbeta (unknown origin)
Sequence of Platelet-derived growth factor receptor beta (P09619 whole entry): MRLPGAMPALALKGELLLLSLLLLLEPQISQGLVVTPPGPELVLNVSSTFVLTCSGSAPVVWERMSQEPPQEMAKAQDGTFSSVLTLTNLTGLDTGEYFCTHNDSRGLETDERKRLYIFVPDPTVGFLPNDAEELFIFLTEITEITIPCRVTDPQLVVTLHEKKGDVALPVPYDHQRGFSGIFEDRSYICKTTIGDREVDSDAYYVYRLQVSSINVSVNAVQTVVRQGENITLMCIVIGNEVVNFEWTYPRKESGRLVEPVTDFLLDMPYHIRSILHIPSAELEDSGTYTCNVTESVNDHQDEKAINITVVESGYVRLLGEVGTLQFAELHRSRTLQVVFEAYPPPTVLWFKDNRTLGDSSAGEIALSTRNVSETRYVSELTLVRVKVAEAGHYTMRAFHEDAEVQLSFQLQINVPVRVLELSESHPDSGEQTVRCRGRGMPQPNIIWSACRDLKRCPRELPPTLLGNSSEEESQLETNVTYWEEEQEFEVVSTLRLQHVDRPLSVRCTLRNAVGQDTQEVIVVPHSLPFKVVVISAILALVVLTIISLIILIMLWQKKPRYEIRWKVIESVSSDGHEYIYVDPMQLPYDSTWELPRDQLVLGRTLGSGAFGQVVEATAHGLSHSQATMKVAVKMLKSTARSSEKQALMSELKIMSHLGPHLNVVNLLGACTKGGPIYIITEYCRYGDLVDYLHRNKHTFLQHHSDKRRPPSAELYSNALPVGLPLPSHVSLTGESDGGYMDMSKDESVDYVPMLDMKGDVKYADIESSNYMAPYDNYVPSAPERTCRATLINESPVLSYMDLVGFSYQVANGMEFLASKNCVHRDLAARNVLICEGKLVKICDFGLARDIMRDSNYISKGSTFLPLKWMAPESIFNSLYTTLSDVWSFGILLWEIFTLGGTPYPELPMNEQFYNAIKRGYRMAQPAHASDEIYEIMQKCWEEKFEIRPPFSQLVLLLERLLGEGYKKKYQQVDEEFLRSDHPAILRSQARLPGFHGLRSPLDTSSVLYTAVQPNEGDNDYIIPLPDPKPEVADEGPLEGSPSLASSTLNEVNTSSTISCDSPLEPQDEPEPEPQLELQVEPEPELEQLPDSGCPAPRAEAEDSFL

[8] = biological target: cAMP-dependent protein kinase (PKA) (Homo sapiens, UniProt P22694+P17612+P22612); assay: Inhibition of PKA (unknown origin); assay type: protein assay
[9] = biological target: Rho-associated protein kinase 1 (Homo sapiens, UniProt Q13464); assay: Inhibition of Rock1 (unknown origin)
Sequence of Rho-associated protein kinase 1 (Q13464 whole entry): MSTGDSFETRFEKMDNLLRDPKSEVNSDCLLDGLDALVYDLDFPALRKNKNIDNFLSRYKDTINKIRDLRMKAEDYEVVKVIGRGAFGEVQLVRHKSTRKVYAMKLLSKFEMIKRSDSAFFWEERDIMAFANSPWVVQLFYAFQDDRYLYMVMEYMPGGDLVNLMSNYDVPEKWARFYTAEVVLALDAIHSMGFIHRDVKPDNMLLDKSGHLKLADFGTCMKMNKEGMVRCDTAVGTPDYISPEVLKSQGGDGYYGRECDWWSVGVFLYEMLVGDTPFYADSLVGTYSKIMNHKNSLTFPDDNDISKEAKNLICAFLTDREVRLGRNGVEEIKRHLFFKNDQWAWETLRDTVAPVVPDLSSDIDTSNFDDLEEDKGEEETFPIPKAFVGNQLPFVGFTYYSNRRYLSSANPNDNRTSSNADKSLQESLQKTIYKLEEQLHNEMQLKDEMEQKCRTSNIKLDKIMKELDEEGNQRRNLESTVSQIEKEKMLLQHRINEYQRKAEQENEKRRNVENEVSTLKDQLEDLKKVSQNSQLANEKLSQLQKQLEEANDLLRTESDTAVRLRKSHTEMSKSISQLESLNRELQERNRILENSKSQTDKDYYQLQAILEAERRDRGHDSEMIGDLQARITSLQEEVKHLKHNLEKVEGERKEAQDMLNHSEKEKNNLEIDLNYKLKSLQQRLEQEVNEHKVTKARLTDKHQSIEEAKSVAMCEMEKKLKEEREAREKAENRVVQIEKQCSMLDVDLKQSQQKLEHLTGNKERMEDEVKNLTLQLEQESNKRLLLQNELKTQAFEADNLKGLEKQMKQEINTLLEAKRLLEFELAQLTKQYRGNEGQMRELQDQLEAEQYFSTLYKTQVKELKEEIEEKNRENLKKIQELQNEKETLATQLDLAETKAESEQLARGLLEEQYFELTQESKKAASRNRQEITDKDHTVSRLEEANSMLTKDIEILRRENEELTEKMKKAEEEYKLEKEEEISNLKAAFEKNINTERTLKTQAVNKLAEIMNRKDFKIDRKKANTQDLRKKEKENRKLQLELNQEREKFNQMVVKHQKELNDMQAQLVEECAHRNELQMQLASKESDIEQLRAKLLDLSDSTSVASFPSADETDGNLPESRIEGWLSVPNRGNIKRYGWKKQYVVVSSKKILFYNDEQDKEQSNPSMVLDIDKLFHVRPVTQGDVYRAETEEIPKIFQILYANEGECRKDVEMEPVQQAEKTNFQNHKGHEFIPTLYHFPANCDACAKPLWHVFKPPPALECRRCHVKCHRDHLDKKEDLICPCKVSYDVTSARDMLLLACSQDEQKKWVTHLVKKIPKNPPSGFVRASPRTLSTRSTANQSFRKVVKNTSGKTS

[10] = biological target: Ribosomal protein S6 kinase alpha-3 (Homo sapiens, UniProt P51812); assay: Inhibition of Rsk2 (unknown origin)
[11] = biological target: Serine/threonine-protein kinase 33 (Homo sapiens, UniProt Q9BYT3); assay: Inhibition of STK33 (unknown origin)
[12] = biological target: High affinity nerve growth factor receptor (Homo sapiens, UniProt P04629); assay: Inhibition of TrkA (unknown origin)
[13] = biological target: CREB-binding protein/Histone acetyltransferase p300 (Homo sapiens, UniProt Q09472+Q92793); assay: Inhibition of p300/CBP in human 22Rv1 cells assessed as reduction in H3K18Ac level incubated for 3 hrs by Hoechst 33342 staining based high content microscopy analysis; assay type: cell-based
In short: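 Cells received an 8-point half-log dilution series from 10 µM. They were then fixed in 10% formaldehyde (10 min, RT), permeabilised with 0.1% Triton X-100 and blocked with 1% BSA for 1 h. Primary antibodies were applied overnight at 4 °C, followed by Alexa488 anti-rabbit, Alexa555 anti-mouse and Hoechst 33342 for 1 h. Fifteen fields per well were imaged and average mean intensity taken. EC50 came from a sigmoidal fit.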

Calu-6 = assay: Antiproliferative activity against human Calu-6 cells assessed as inhibition of cell viability incubated for 3 to 5 days by Celltiter-Glo luminescent assay; assay type: functional, cell-based
NCI-H441 = assay: Antiproliferative activity against human NCI-H441 cells assessed as inhibition of cell viability incubated for 3 to 5 days by Celltiter-Glo luminescent assay; assay type: functional, cell-based
VCaP = assay: Antiproliferative activity against human VCaP cells assessed as inhibition of cell viability incubated for 3 to 5 days by Celltiter-Glo luminescent assay; assay type: functional, cell-based
DU-145 = assay: Antiproliferative activity against human DU-145 cells assessed as inhibition of cell viability incubated for 3 to 5 days by Celltiter-Glo luminescent assay; assay type: functional, cell-based
HT-144 = assay: Antiproliferative activity against human HT-144 cells assessed as inhibition of cell viability incubated for 3 to 5 days by Celltiter-Glo luminescent assay; assay type: functional, cell-based
G-361 = assay: Antiproliferative activity against human G361 cells assessed as inhibition of cell viability incubated for 3 to 5 days by Celltiter-Glo luminescent assay; assay type: functional, cell-based
NCI-H1048 = assay: Antiproliferative activity against human NCI-H1048 cells assessed as inhibition of cell viability incubated for 3 to 5 days by Celltiter-Glo luminescent assay; assay type: functional, cell-based
HCC1143 = assay: Antiproliferative activity against human HCC1143 cells assessed as inhibition of cell viability incubated for 3 to 5 days by Celltiter-Glo luminescent assay; assay type: functional, cell-based
MDA-MB-231 = assay: Antiproliferative activity against human MDA-MB-231 cells assessed as inhibition of cell viability incubated for 3 to 5 days by Celltiter-Glo luminescent assay; assay type: functional, cell-based
KMS-11 = assay: Antiproliferative activity against human KMS-11 cells assessed as inhibition of cell viability incubated for 3 to 5 days by Celltiter-Glo luminescent assay; assay type: functional, cell-based
OCI-Ly18 = assay: Antiproliferative activity against human OCI-Ly18 cells assessed as inhibition of cell viability incubated for 3 to 5 days by Celltiter-Glo luminescent assay; assay type: functional, cell-based
CA46 = assay: Antiproliferative activity against human CA46 cells assessed as inhibition of cell viability incubated for 3 to 5 days by Celltiter-Glo luminescent assay; assay type: functional, cell-based
OCI-Ly3 = assay: Antiproliferative activity against human OCILY3 cells assessed as inhibition of cell viability incubated for 3 to 5 days by Celltiter-Glo luminescent assay; assay type: functional, cell-based
SU-DHL-6 = assay: Antiproliferative activity against human SU-DHL-6 cells assessed as inhibition of cell viability incubated for 3 to 5 days by Celltiter-Glo luminescent assay; assay type: functional, cell-based
OCI-Ly1 = assay: Antiproliferative activity against human OCI-Ly1 cells assessed as inhibition of cell viability incubated for 3 to 5 days by Celltiter-Glo luminescent assay; assay type: functional, cell-based
WSU-NHL = assay: Antiproliferative activity against human WSU-NHL cells assessed as inhibition of cell viability incubated for 3 to 5 days by Celltiter-Glo luminescent assay; assay type: functional, cell-based
OCI-AML-5 = assay: Antiproliferative activity against human OCI-AML5 cells assessed as inhibition of cell viability incubated for 3 to 5 days by Celltiter-Glo luminescent assay; assay type: functional, cell-based
HL-60 = assay: Antiproliferative activity against human HL-60 cells assessed as inhibition of cell viability incubated for 3 to 5 days by Celltiter-Glo luminescent assay; assay type: functional, cell-based
MOLT-4 = assay: Antiproliferative activity against human MOLT-4 cells assessed as inhibition of cell viability incubated for 3 to 5 days by Celltiter-Glo luminescent assay; assay type: functional, cell-based
[14] = Half life in CB17 SCID mouse xenografted with LuCaP-77 CR cell at 100 mg/kg, ip administered for 7 days; assay type: ADME, organism-based; details: in vivo, time 7 day
[15] = Tmax in CB17 SCID mouse xenografted with LuCaP-77 CR cell at 100 mg/kg, ip administered for 7 days; assay type: ADME, organism-based; details: in vivo, time 7 day
[16] = Ratio of drug concentration in brain to plasma in CB17 SCID mouse xenografted with LuCaP-77 CR cell at 50 mg/kg, po measured after 24 hrs
LuCaP-77 CR cell = details: Homo sapiens, dose 100.0 mg/kg, time 7.0 day

Sequence of MAO-A (P21397 whole entry): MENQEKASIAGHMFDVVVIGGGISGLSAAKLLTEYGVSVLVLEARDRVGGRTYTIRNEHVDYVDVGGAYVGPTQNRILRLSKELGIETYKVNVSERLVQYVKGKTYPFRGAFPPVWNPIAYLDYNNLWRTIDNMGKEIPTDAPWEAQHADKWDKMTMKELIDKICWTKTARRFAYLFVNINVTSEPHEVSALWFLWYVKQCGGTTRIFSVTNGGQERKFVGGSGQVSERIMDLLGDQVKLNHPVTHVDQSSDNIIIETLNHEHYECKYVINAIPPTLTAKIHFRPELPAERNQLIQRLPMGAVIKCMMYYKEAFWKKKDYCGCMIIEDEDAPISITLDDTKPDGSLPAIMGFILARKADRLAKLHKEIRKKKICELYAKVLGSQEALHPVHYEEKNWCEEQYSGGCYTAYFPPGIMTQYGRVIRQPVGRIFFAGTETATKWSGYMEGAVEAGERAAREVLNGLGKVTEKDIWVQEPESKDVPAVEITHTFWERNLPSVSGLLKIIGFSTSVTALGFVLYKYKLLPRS

With `CNC(=O)Nc1ccc2c(c1)CC[C@@]21OC(=O)N(CC(=O)N(Cc2ccc(F)cc2)[C@@H](C)C(F)(F)F)C1=O` [A-485] the inhibition at 10 µM (MAO-A) was 28%, the inhibition at 10 µM (MAO-B) was -20% and the IC50 [1] was over 10 µM. It also gave an IC50 [2] of over 10 µM, an IC50 [3] of over 10 µM and an IC50 (Focal adhesion kinase 1) of over 10 µM. It also gave an IC50 [4] of over 10 µM, an IC50 [5] of over 10 µM and an IC50 [6] of over 10 µM. The IC50 [7] was over 10 µM, the IC50 [8] was over 10 µM and the IC50 [9] was over 10 µM. It also gave an IC50 [10] of over 10 µM, an IC50 [11] of over 10 µM and an IC50 [12] of over 10 µM. For the same compound, the INH [13] was 1.14 µM, the EC50 (Calu-6) was 8.57 µM and the EC50 (NCI-H441) was over 10 µM. It also gave an EC50 (VCaP) of 0.04 µM, an EC50 (DU-145) of over 10 µM and an EC50 (HT-144) of 3.08 µM. For the same compound, the EC50 (G-361) was 3.77 µM, the EC50 (NCI-H1048) was over 10 µM and the EC50 (HCC1143) was over 10 µM. The EC50 (MDA-MB-231) was over 10 µM, the EC50 (KMS-11) was 0.24 µM and the EC50 (OCI-Ly18) was 0.32 µM. For the same compound, the EC50 (CA46) was 0.48 µM, the EC50 (OCI-Ly3) was 0.49 µM and the EC50 (SU-DHL-6) was 0.75 µM. It also gave an EC50 (OCI-Ly1) of 0.94 µM, an EC50 (WSU-NHL) of 1.06 µM and an EC50 (OCI-AML-5) of 4.86 µM. The EC50 (HL-60) was over 10 µM, the EC50 (MOLT-4) was over 10 µM and the half-life [14] was 1.7 h. For the same compound, the Tmax [15] was 3 h, the Kp at 24 h [16] was 0.097 and the inhibition (LuCaP-77 CR cell) was “Active”.
